# Measured values pooled from the literature.
SMILES,tested on,test,test system,conditions,measurement,value
COC(=O)COc1ccc(NC(=O)C2(c3ccc(Cl)cc3)CC2)cc1,U-937,"cell growth or viability, ATP luminescence",,72 h,GI50,3.9 µM
COc1ccc(-c2cc(-c3ccc4oc(=O)cc(C)c4c3O)nc(N)n2)cc1,KB,"cell growth or viability, MTT",,"8 µg/mL, 72 h",inhibition,0%
CCCCCCCCCN1CCN(CC(O)(Cn2cncn2)c2ccc(F)cc2F)CC1 (stereo not drawn),Pichia kudriavzevii,"microbial growth, broth dilution",ATCC6258,48 h,MIC,0.975 µg/mL
C[C@@H](c1ncncc1F)[C@](O)(Cn1cncn1)c1ccc(F)cc1F,Acanthamoeba quina,"parasite growth, resazurin",,7 days,IC50,24.1 µM
Cc1cc(=O)oc2ccc(-c3cc(-c4cccc(Cl)c4)nc(N)n3)c(O)c12,KB,"cell growth or viability, MTT",,"8 µg/mL, 72 h",inhibition,5%
CCCCCCCCCCCCCCN1CCN(CC(O)(Cn2cncn2)c2ccc(F)cc2F)CC1 (stereo not drawn),Pichia kudriavzevii,"microbial growth, broth dilution",ATCC6258,48 h,MIC,0.975 µg/mL
C[C@@H]1[C@H](O)[C@@H](C)/C=C/C=C/C=C/C=C/C=C/C=C/C=C/[C@H](O[C@@H]2O[C@H](C)[C@@H](O)[C@H](N)[C@@H]2O)C[C@@H]2O[C@](O)(C[C@@H](O)C[C@@H](O)[C@H](O)CC[C@@H](O)C[C@@H](O)CC(=O)O[C@H]1C)C[C@H](O)[C@H]2C(=O)O,Pichia kudriavzevii,"microbial growth, broth dilution",ATCC6258,,IC50,0.6 µg/mL
C[C@@H]1[C@H](O)[C@@H](C)/C=C/C=C/C=C/C=C/C=C/C=C/C=C/[C@H](O[C@@H]2O[C@H](C)[C@@H](O)[C@H](N)[C@@H]2O)C[C@@H]2O[C@](O)(C[C@@H](O)C[C@@H](O)[C@H](O)CC[C@@H](O)C[C@@H](O)CC(=O)O[C@H]1C)C[C@H](O)[C@H]2C(=O)O,Pichia kudriavzevii,microbial growth,ATCC6258,,IC50,0.54 µg/mL
Clc1ccccc1C(c1ccccc1)(c1ccccc1)n1ccnc1,Fusarium solani,"microbial growth, disc diffusion",,20000 µg/mL,inhibition zone,23 mm
COC(=O)COc1ccc(NC(=O)C2(c3ccc(Cl)c(Cl)c3)CC2)cc1,U-937,"cell growth or viability, ATP luminescence",,72 h,GI50,3 µM
Cc1cc(=O)oc2ccc(-c3cc(-c4ccc(Br)cc4)nc(N)n3)c(O)c12,KB,"cell growth or viability, MTT",,"8 µg/mL, 72 h",inhibition,2%
COC(=O)COc1ccc(NC(=O)C2(c3ccccc3)CC2)cc1,U-937,"cell growth or viability, ATP luminescence",,72 h,GI50,4.2 µM
C[C@@H]1[C@H](O)[C@@H](C)/C=C/C=C/C=C/C=C/C=C/C=C/C=C/[C@H](O[C@@H]2O[C@H](C)[C@@H](O)[C@H](N)[C@@H]2O)C[C@@H]2O[C@](O)(C[C@@H](O)C[C@@H](O)[C@H](O)CC[C@@H](O)C[C@@H](O)CC(=O)O[C@H]1C)C[C@H](O)[C@H]2C(=O)O,Pichia kudriavzevii,microbial killing,ATCC6258,,MFC,1.35 µM
Cc1cc(=O)oc2ccc(-c3cc(-c4ccc(Cl)cc4)nc(N)n3)c(O)c12,KB,"cell growth or viability, MTT",,"128 µg/mL, 72 h",inhibition,60%
COC(=O)COc1ccc(NC(=O)C2(c3cccc(C)c3)CC2)cc1,U-937,"cell growth or viability, ATP luminescence",,72 h,GI50,> 200 µM
